# High-throughput results: PubChem, several laboratories
# Hits are enriched below; roughly 1% of the tested compounds scored in any of these assays.
# FID counter: counter-screen for HCV NS3 helicase inhibitors: DNA intercalator displacement; DNA fluorescent intercalator displacement, fluorescence; inhibition, % at 7.9 µM; 290,000 tested, 0.17% active; in the data active means inhibition above about 37%;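 further: 0% = vehicle and 100% = reference compound; higher means more ethidium bromide displaced from hairpin DNA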
# RAD54 branch: inhibitors of human RAD54 branch migration; RAD54 Holliday junction branch migration, FAM/BHQ fluorescence; inhibition, % at 10.4 µM; 360,000 tested, 0.14% active;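 active means mean normalized replicate activity at least 40 and at least half of replicates scoring 40 or more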;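 further: 0% = median of neutral control wells and 100% = median of positive control wells; inhibitors cause a drop in the FAM fluorescence signal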
# VIM-2 inh: inhibitors of Pseudomonas aeruginosa VIM-2 metallo-beta-lactamase. purified VIM-2, nitrocefin hydrolysis, epi-absorbance fluorescence. inhibition, % at 5.6 µM. 290,000 tested, 0.89% active;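 active means inhibition above the mean of all tested compounds plus 3 SD, cutoff set per screening run, cut at about 7.5% in these data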;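 further: red hydrolysis product quenches plate fluorescence so inhibitors raise well fluorescence; 0% = enzyme with DMSO and 100% = DMSO without enzyme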
# IMP-1 inh-1: inhibitors of Pseudomonas aeruginosa IMP-1 metallo-beta-lactamase. purified IMP-1, nitrocefin hydrolysis, epi-absorbance fluorescence. inhibition, % at 5.6 µM. 290,000 tested, 0.45% active. AID 1556;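 active means inhibition above the mean plus 3 SD of all compounds in the same screening run, cut at about 4.5% in these data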;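 further: 0% = IMP-1 with DMSO and 100% = DMSO wells lacking enzyme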
#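 Assay system: purified recombinant IMP-1 beta-lactamase. Input: IMP-1 0.2 nM before substrate addition. Buffer or medium: Zinc- and detergent-supplemented HEPES buffer, pH 7.1. Schedule: 25 °C, 15 min preincubation, 25 min reaction. Signal: Epi-absorbance fluorescence, 480 nm excitation, 530 nm emission. Evaluation: percent inhibition from optical density relative to buffer-blank wells.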
# PvdQ acylase: P. aeruginosa PvdQ acylase inhibition. purified PvdQ acylase, fluorescence plate reader. inhibition, % at 10 µM. 340,000 tested, 0.063% active. AID 488965; in the data active means inhibition above about 30%, passing the limit was not always enough;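 further: 0% = vehicle neutral wells and 100% = reference inhibitor wells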
# IMP-1 inh-2: selectivity counter-screen for VIM-2 inhibitors: IMP-1 metallo-beta-lactamase inhibitors; AID 1856; 1,300 tested, under 10 active; shares compounds with VIM-2 inh; inhibition, % at 5.6 µM; purified IMP-1, nitrocefin hydrolysis, epi-absorbance fluorescence; call rule not given here;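 further: 0% = enzyme with vehicle and 100% = vehicle without enzyme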
# VIM-2 FRET ctr: inhibits VIM-2 in FRET assay to exclude epi-absorbance artifacts; shares compounds with VIM-2 inh; purified VIM-2, CCF2 FRET substrate hydrolysis; inhibition, % at 5.6 µM; 1,300 tested, 23% active;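 active means inhibition above the mean of all tested compounds plus 3 SD, cut at about 19% in these data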;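 further: 0% = VIM-2 plus DMSO and 100% = no enzyme wells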
# TEM-1 counter: blocks E. coli TEM-1 beta-lactamase in VIM-2 selectivity screen; shares compounds with VIM-2 inh; Purified TEM-1, nitrocefin hydrolysis, epi-absorbance fluorescence; inhibition, % at 5.6 µM; 1,300 tested, 3% active; AID 1866;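 active means inhibition above that campaign's mean inhibition plus 3 SD, cut at about 0.46% in these data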;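 further: 0% = TEM-1 with DMSO and 100% = TEM-1 with 100 µM potassium clavulanate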
# Target sequence (P62593 whole entry, looked up): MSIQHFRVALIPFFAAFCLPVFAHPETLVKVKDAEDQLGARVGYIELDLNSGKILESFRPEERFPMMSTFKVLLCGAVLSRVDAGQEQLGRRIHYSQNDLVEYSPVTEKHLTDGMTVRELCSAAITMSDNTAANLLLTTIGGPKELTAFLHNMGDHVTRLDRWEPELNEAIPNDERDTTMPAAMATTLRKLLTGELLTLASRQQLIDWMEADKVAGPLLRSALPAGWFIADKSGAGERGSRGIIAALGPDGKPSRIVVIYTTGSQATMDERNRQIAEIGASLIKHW
# VIM-2 confirm 2: confirmation of P. aeruginosa VIM-2 metallo-beta-lactamase inhibitors; shares compounds with VIM-2 inh; purified VIM-2, nitrocefin hydrolysis, epi-absorbance; inhibition, % at 5.6 µM; 1,300 tested, 96% active;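 active means inhibition of the VIM-2 beta-lactamase enzyme above about 11% from the earlier first-round screen, limit read from the data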;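 further: 0% = VIM-2 with DMSO and 100% = buffer wells without enzyme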
# An asterisk follows results filed as active; i = inactive; nt = not tested or not shown.
SMILES,FID counter,RAD54 branch,VIM-2 inh,IMP-1 inh-1,PvdQ acylase,IMP-1 inh-2,VIM-2 FRET ctr,TEM-1 counter,VIM-2 confirm 2
Cc1noc(C)c1S(=O)(=O)Nc1cccc2c1O[C@H](CN(C)S(C)(=O)=O)[C@H](C)CN([C@H](C)CO)C2=O,nt,-0.8,nt,nt,nt,nt,nt,nt,nt
COc1ccccc1N1CCN(Cc2cc(Br)c(O)c3ncccc23)CC1,-9.4,2.8,23.9*,-4.5,3.4,-3.2,1.8,-6.2,7.0
COc1ccc(N2CCc3c(C)nc4c(OC)cc(OC)cc4c32)c(OC)c1,5.2,44.3,-3.2,-3.7,-14.0,nt,nt,nt,nt
COc1ccc(S(=O)(=O)N(C)C[C@@H]2Oc3ccc(NC(=O)Nc4ccccc4)cc3CC(=O)N([C@@H](C)CO)C[C@H]2C)cc1,nt,18.3,nt,nt,nt,nt,nt,nt,nt
O=C(O)c1cccc2c1C(=O)c1ccccc1-2,-3.3,nt,13.7*,0.0,2.0,-4.4,31.4*,-5.9,16.9*
CCc1ccc(OCC(=O)Nc2nnc(C3CCCC3)s2)cc1,-33.4,2.9,-6.5,-1.6,-13.2,nt,nt,nt,nt
COc1ccc(CN(C)C[C@H]2Oc3ccc(NC(=O)Cc4ccccc4)cc3CC(=O)N([C@H](C)CO)C[C@H]2C)cc1,nt,1.5,nt,nt,nt,nt,nt,nt,nt
COc1ccc(S(=O)(=O)N(C)C[C@@H]2OCCCC[C@@H](C)Oc3ccc(NS(=O)(=O)c4ccc(C)cc4)cc3C(=O)N([C@@H](C)CO)C[C@H]2C)cc1,nt,13.9,nt,nt,nt,nt,nt,nt,nt
COCC#Cc1ccc2c(c1)O[C@@H](CN(C)C(=O)CN(C)C)[C@H](C)CN([C@@H](C)CO)S2(=O)=O,nt,6.9,nt,nt,nt,nt,nt,nt,nt
CCCn1c2ccc(C)cc2c2nnc(SCCN3CCOCC3)nc21,-18.1,-7.5,16.7*,-1.1,-12.4,-2.8,3.5,-6.7,27.3*
Cc1ccc2[nH]c(C)c(/C=C/c3cc[n+](C)cc3)c2c1,5.3,i,16.3*,4.1,16.6,1.4,2.3,-0.3,26.2*
CCCNC(=O)N(C)C[C@@H]1Oc2cc(C#CCC(C)C)ccc2S(=O)(=O)N([C@H](C)CO)C[C@H]1C,nt,-3.5,nt,nt,nt,nt,nt,nt,nt
CCN(CC)c1nc(-c2ccc(C(=O)NN)cc2)nc(-c2ccc(C(=O)NN)cc2)n1,-36.1,5.8,75.3*,-3.0,10.9,-3.2,3.7,-5.6,84.8*
Cc1ccc2nc3c(cc(C(=O)NC4CCCC4)c(=N)n3CCCn3ccnc3)c(=O)n2c1,15.2,nt,28.8*,0.4,nt,-3.6,-16.6,-4.8,68.3*
CC1(C)CC(NC(=O)COc2ccc(Br)cc2Cl)CC(C)(C)N1,16.2,12.4,-2.7,-0.8,-15.2,nt,nt,nt,nt
NC(=O)SCC(=O)Nc1ccccc1C(=O)O,-1.1,-11.0,12.6*,-0.5,-18.5,0.8,50.2*,-4.7,30.7*
O=C(CSc1nnc(NC(=O)C2CC2)s1)Nc1ccccc1,-4.1,1.5,1.4,-1.8,-4.4,nt,nt,nt,nt
Fc1ccccc1-c1n[nH]c(=S)n1Cc1ccccc1,-15.6,12.7,28.2*,-4.5,1.7,-4.0,49.7*,-8.2,33.8*
CC(=O)c1cccc(Nc2nc3ccccc3n3cnnc23)c1,-24.9,-4.8,13.5*,-2.8,-17.1,-1.8,-3.5,-3.3,25.5*
Cc1cc(NC(=O)c2c(-c3c(F)cccc3Cl)noc2C)no1,-2.7,-2.7,-3.2,-4.8,-12.2,nt,nt,nt,nt
CCCC[n+]1ccn(-c2nc3ccccc3nc2[N-]S(=O)(=O)c2cccs2)c1,30.8,94.2*,18.6*,-4.6,-20.6,-3.2,9.7,-6.5,21.0*
CCNC(=O)Nc1ccc2c(c1)C(=O)N(C)[C@@H]1CC[C@H](CC(=O)Nc3ccccc3)O[C@H]1CO2,nt,-6.2,nt,nt,nt,nt,nt,nt,nt
Cc1c(OCC(=O)NC2CC(C)(C)NC(C)(C)C2)ccc2c3c(c(=O)oc12)CCC3,38.6*,13.6,32.3*,-3.5,-15.9,-1.1,0.8,-12.9,44.2*
c1ccc(Cn2c3ccccc3c3nnc(SCCN4CCCCC4)nc32)cc1,5.5,16.0,27.1*,-2.4,nt,-3.8,1.2,-9.2,42.4*
Cc1ccc(-c2nc(NCc3ccco3)c3ccccc3n2)cc1,12.4,nt,0.3,-0.3,-0.6,nt,nt,nt,nt
